According to ChEMBL document CHEMBL1177711, “Novel quinolizidinyl derivatives as antiarrhythmic agents: 2. Further investigation” (J Med Chem, 2010):
Activity calls are given as the source filed them.

Columns and labels:
[1] = tested on: Heart; assay: Cardioprotective effect in Langendorff perfused guinea pig spontaneously beating […] assessed as heart rat at 10 uM (RVb = 175 to 190 +/- 5 to 11 bpm); type: functional, Cavia porcellus
[2] = Cardioprotective effect in Langendorff perfused guinea pig spontaneously beating […] assessed as atrioventicular conduction time at 0.001 uM (RVb = 50 to 55 +/- 1 to 4 ms); type: functional; settings: Cavia porcellus
In short: (§1)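 Whole guinea pig hearts were Langendorff-perfused and their ECG recorded at graded concentrations. Intervals read were PR (atrioventricular conduction time), QT (ventricular action potential duration) and QRS (intraventricular conduction time).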

[3] = Negative inotropic activity against potassium-induced contraction in guinea pig left atrium assessed as decrease in developed tension; type: functional, tissue-based; settings: Cavia porcellus, Cardiac atrium
[4] = Cardioprotective effect in Langendorff perfused guinea pig spontaneously beating […] assessed as intraventicular conduction time at 1 uM (RVb = 19 to 24 +/- 1 to 2 ms); type: functional; settings: Cavia porcellus; in short: as §1
[5] = Cardioprotective effect in Langendorff perfused guinea pig spontaneously beating […] assessed as duration of ventricular action potential at 0.001 uM (RVb = 140 to 161 +/- 2 to 8 ms); type: functional, Cavia porcellus, Cardiac ventricle; in short: as §1
[6] = Cardioprotective effect in Langendorff perfused guinea pig spontaneously beating […] assessed as atrioventicular conduction time at 0.01 uM (RVb = 50 to 55 +/- 1 to 4 ms); type: functional; settings: Cavia porcellus; in short: as §1
[7] = Cardioprotective effect in Langendorff perfused guinea pig spontaneously beating […] assessed as duration of ventricular action potential at 10 uM (RVb = 140 to 161 +/- 2 to 8 ms); type: functional, Cavia porcellus, Cardiac ventricle; in short: as §1
[8] = Negative inotropic activity against potassium-induced contraction in guinea pig left atrium assessed as decrease in developed tension at 10 uM relative to control; type: functional, Cavia porcellus, Cardiac atrium; parameters: scale not given: the % may be the effect or the level left
[9] = Cardioprotective effect in Langendorff perfused guinea pig spontaneously beating […] assessed as intraventicular conduction time at 0.001 uM (RVb = 19 to 24 +/- 1 to 2 ms); type: functional; settings: Cavia porcellus; in short: as §1
[10] = Cardioprotective effect in Langendorff perfused guinea pig spontaneously beating […] assessed as atrioventicular conduction time at 1 uM (RVb = 50 to 55 +/- 1 to 4 ms); type: functional; settings: Cavia porcellus; in short: as §1
[11] = tested on: Heart; assay: Cardioprotective effect in Langendorff perfused guinea pig spontaneously beating […] assessed as heart rat at 0.1 uM (RVb = 175 to 190 +/- 5 to 11 bpm); type: functional, Cavia porcellus
[12] = Cardioprotective effect in Langendorff perfused guinea pig spontaneously beating […] assessed as intraventicular conduction time at 10 uM (RVb = 19 to 24 +/- 1 to 2 ms); type: functional; settings: Cavia porcellus; in short: as §1
[13] = Antiarrhythmic activity in sinusoidal alternating current-induced guinea pig left atrium assessed as increase in current strength at which extra beats occur at 50 uM measured every 30 mins; type: functional, Cavia porcellus, Cardiac atrium
In short: (§2)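 Isolated guinea pig left atria, electrically driven at 1 Hz, were exposed to sinusoidal alternating current to induce arrhythmia. The read-out was the rise in the ac-arrhythmia threshold over concentrations up to 100 μM.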

[14] = Cardioprotective effect in Langendorff perfused guinea pig spontaneously beating […] assessed as duration of ventricular action potential at 0.1 uM (RVb = 140 to 161 +/- 2 to 8 ms); type: functional, Cavia porcellus, Cardiac ventricle; in short: as §1
[15] = Negative chronotropic activity against potassium-induced contraction in guinea pig left atrium assessed as decrease atrial rate at 100 uM relative to control; type: functional, Cavia porcellus, Cardiac atrium; parameters: scale not given: the % may be the effect or the level left
[16] = Cardioprotective effect in Langendorff perfused guinea pig spontaneously beating […] assessed as duration of ventricular action potential at 0.01 uM (RVb = 140 to 161 +/- 2 to 8 ms); type: functional, Cavia porcellus, Cardiac ventricle; in short: as §1
[17] = Negative chronotropic activity against potassium-induced contraction in guinea pig left atrium assessed as decrease atrial rate; type: functional, tissue-based; settings: Cavia porcellus, Cardiac atrium
[18] = Cardioprotective effect in Langendorff perfused guinea pig spontaneously beating […] assessed as duration of ventricular action potential at 1 uM (RVb = 140 to 161 +/- 2 to 8 ms); type: functional, Cavia porcellus, Cardiac ventricle; in short: as §1
[19] = Cardioprotective effect in Langendorff perfused guinea pig spontaneously beating […] assessed as atrioventicular conduction time at 10 uM (RVb = 50 to 55 +/- 1 to 4 ms); type: functional; settings: Cavia porcellus; in short: as §1
[20] = Cardioprotective effect in Langendorff perfused guinea pig spontaneously beating […] assessed as intraventicular conduction time at 0.1 uM (RVb = 19 to 24 +/- 1 to 2 ms); type: functional; settings: Cavia porcellus; in short: as §1
[21] = Cardioprotective effect in Langendorff perfused guinea pig spontaneously beating […] assessed as atrioventicular conduction time at 0.1 uM (RVb = 50 to 55 +/- 1 to 4 ms); type: functional; settings: Cavia porcellus; in short: as §1
[22] = tested on: Heart; assay: Cardioprotective effect in Langendorff perfused guinea pig spontaneously beating […] assessed as heart rat at 1 uM (RVb = 175 to 190 +/- 5 to 11 bpm); type: functional, Cavia porcellus
[23] = tested on: Heart; assay: Cardioprotective effect in Langendorff perfused guinea pig spontaneously beating […] assessed as heart rat at 0.001 uM (RVb = 175 to 190 +/- 5 to 11 bpm); type: functional, Cavia porcellus
[24] = Antiarrhythmic activity in sinusoidal alternating current-induced guinea pig left atrium assessed as increase in current strength at which extra beats occur measured every 30 mins; type: functional, tissue-based; settings: Cavia porcellus, Cardiac atrium, 0.5 h; in short: as §2
[25] = Cardioprotective effect in Langendorff perfused guinea pig spontaneously beating […] assessed as intraventicular conduction time at 0.01 uM (RVb = 19 to 24 +/- 1 to 2 ms); type: functional; settings: Cavia porcellus; in short: as §1
[26] = tested on: Heart; assay: Cardioprotective effect in Langendorff perfused guinea pig spontaneously beating […] assessed as heart rat at 0.01 uM (RVb = 175 to 190 +/- 5 to 11 bpm); type: functional, Cavia porcellus
[27] = tested on: Aorta; assay: Vasorelaxant activity in potassium depolarized guinea pig aortic strip assessed as inhibition of calcium-induced contraction at 100 uM; type: functional; settings: Cavia porcellus
[28] = Antiarrhythmic activity in sinusoidal alternating current-induced guinea pig left atrium assessed as increase in current strength at which extra beats occur at 10 uM measured every 30 mins; type: functional, Cavia porcellus, Cardiac atrium; in short: as §2
[29] = Negative chronotropic activity against potassium-induced contraction in guinea pig left atrium assessed as decrease atrial rate at 50 uM relative to control; type: functional, Cavia porcellus, Cardiac atrium; parameters: scale not given: the % may be the effect or the level left
[30] = species on record: Cavia porcellus; assay: Agonist activity at muscarinic M2 receptor in guinea pig left atrium assessed as negative ionotropic activity in presence of carbachol; type: functional, tissue-based; settings: Cardiac atrium
[31] = Negative inotropic activity against potassium-induced contraction in guinea pig left atrium assessed as decrease in developed tension at 50 uM relative to control; type: functional, Cavia porcellus, Cardiac atrium; parameters: scale not given: the % may be the effect or the level left
[32] = Negative inotropic activity against potassium-induced contraction in guinea pig left atrium assessed as decrease in developed tension at 0.1 uM relative to control; type: functional, Cavia porcellus, Cardiac atrium; parameters: scale not given: the % may be the effect or the level left
[33] = species on record: Cavia porcellus; assay: Agonist activity at muscarinic M2 receptor in guinea pig left atrium assessed as negative ionotropic activity in presence of 1 uM atropine; type: functional, tissue-based; settings: Cardiac atrium
In short: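 Isolated guinea-pig left atria electrically driven at 1 Hz; contractile force (inotropy) recorded. Potency values derived by probit analysis (Litchfield and Wilcoxon).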

Cc1cc(C(=O)c2ccccc2)ccc1NC(=O)C[C@@H]1CCCN2CCCC[C@H]12
Activity [1]: 137 bpm | AV conduction time [2]: 54 ms | EC50 [3]: 44 nM | intraventricular conduction time [4]: 22 ms | Activity [5]: 158 ms | AV conduction time [6]: 54 ms | Activity [7]: 170 ms | Activity [8]: 79% | intraventricular conduction time [9]: 23 ms | AV conduction time [10]: 56 ms | Activity [11]: 158 bpm | intraventricular conduction time [12]: 25 ms | Activity [13]: 64% | Activity [14]: 155 ms | Activity [15]: 59% | Activity [16]: 154 ms | EC50 [17]: 6.14 µM | Activity [18]: 162 ms | AV conduction time [19]: 57 ms | intraventricular conduction time [20]: 23 ms | AV conduction time [21]: 53 ms | Activity [22]: 145 bpm | Activity [23]: 177 bpm | EC50 [24]: 0.15 µM | intraventricular conduction time [25]: 20 ms | Activity [26]: 171 bpm

COc1ccc2c(c1)nc(-c1ccccc1)c(=O)n2C[C@H]1CCCN2CCCC[C@@H]12
EC50 [3]: 31 nM | Activity [8]: 85% | Activity [13]: 30% | inhibition at 100 µM [27]: 11% | EC50 [17]: 15.3 µM

Cc1cccc(C)c1OC[C@@H]1CCCN2CCCC[C@H]12
inhibition at 100 µM [27]: 26%

Cc1cc(C)c(NCC[C@@H]2CCCN3CCCC[C@H]23)c(C)c1
Activity [28]: 63% | EC50 [3]: 34 nM | Activity [8]: 89% | inhibition at 100 µM [27]: 37% | Activity [29]: 44% | EC50 [24]: 8.15 µM

C[N+](C)(C)CCOC(N)=O
inhibition [30]: inactive

CCN(CC)CCNC(=O)c1ccc(N)cc1 [PROCAINAMIDE]
inhibition at 100 µM [27]: 2%

COc1cc(N)c(Cl)cc1C(=O)NC[C@@H]1CCCN2CCCC[C@H]12
Activity [31]: 95% | EC50 [3]: 350 nM | Activity [13]: 113% | inhibition at 100 µM [27]: 6% | Activity [29]: 22% | EC50 [24]: 6.73 µM

Cc1cc(C)c(NC(=O)C[C@@H]2CCCN3CCCC[C@H]23)c(C)c1
Activity [32]: 54% | EC50 [3]: 10 nM | Activity [13]: 49% | inhibition at 100 µM [27]: 2%

CN1[C@@H]2CC[C@H]1C[C@@H](OC(=O)C(CO)c1ccccc1)C2 (stereo partly specified)
inhibition [33]: inactive
